Source: PubChem BioAssay (several laboratories)
PHOSPHO1 block: blocks human PHOSPHO1 phosphatase activity. hit rate 1.1% among 290,000. recombinant PHOSPHO1, absorbance phosphatase assay. Q8TCT1. inhibition, % at 13.3 µM; in the data active = inhibition above about 60%
KCNQ1 pot: potentiators or activators of human KCNQ1 potassium channel; P51787; CHO-K1 KCNQ1, thallium flux FluxOR fluorescence; active compounds read high; B-score at 10 µM; hit rate 0.35% among 310,000;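 active = fluorescence ratio B-score, a plate-corrected score, at least three library SD, with initial intensity B-score within 5 SD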
Target sequence (P51787 whole entry, looked up): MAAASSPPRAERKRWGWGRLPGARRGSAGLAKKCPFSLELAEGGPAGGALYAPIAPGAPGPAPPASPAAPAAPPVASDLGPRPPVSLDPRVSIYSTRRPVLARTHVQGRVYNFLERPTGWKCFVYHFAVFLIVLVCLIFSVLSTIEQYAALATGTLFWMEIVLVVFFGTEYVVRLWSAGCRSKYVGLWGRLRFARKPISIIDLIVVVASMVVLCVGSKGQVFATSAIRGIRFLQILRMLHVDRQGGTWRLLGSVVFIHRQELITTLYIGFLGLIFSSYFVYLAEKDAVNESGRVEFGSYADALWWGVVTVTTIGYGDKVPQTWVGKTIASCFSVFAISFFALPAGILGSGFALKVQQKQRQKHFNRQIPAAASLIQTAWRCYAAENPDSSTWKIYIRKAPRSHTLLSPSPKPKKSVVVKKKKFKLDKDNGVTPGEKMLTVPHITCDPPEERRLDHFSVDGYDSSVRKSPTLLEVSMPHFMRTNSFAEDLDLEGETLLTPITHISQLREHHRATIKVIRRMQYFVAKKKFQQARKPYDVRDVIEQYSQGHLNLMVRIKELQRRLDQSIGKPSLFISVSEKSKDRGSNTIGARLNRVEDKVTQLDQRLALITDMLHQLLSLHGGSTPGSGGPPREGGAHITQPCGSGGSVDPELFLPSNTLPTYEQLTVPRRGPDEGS
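Assay system: CHO-K1 cells stably expressing KCNQ1; Medium: assay buffer with matched DMSO; Also added: K+/Tl+ depolarizing stimulus; Dosing: single dose; Timing: dye 90 min, compound 20 min, room temperature; Measured by: kinetic FluxOR thallium fluorescence, 10-s 1-Hz baseline, 110-s post-stimulus read; Read-out: peak-minus-minimum fluorescence over initial fluorescence, negative-control normalized, B-scored.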
KCNQ1 inh: inhibitors of human KCNQ1 potassium channel. P51787. hit rate 1.3% among 310,000. CHO-K1 KCNQ1, FluxOR thallium flux fluorescence; active compounds read high. AID 2642. B-score at 10 µM;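 active = compounds whose thallium flux B-score, printed positive for inhibition, exceeds three library SD while starting fluorescence stays within three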;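 also: channel opened by potassium depolarization with thallium stimulus after 20 min compound exposure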
KCNK3 inh: human KCNK3 channel inhibition, primary screen; O14649; CHO-KCNK3 thallium flux, FluxOR fluorescence; active compounds read low; B-score at 10 µM; hit rate 0.84% among 340,000;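 active = B-score under library mean minus 4 SD, starting fluorescence ratio at most library mean plus 5 SD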;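 also: more negative B-score means stronger inhibition of thallium flux through KCNK3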
hERG protect: shields human hERG channel from block by proarrhythmic agents; hit rate 0.51% among 310,000; AID 1511; Q12809; activation (rescue from dofetilide block), less the hit threshold, % at 10 µM; CHO-hERG, FluxOR thallium flux, dofetilide IC70 present;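 active = activation above the mean of controls blocked by dofetilide plus 5 SD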;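 also: thallium influx through hERG after potassium depolarization seen as dye fluorescence rise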
KCNK9 inh: blocks the human KCNK9 two-pore domain potassium channel; Q9NPC2; HEK293 KCNK9, FluxOR thallium flux fluorescence; active compounds read low; B-score at 10 µM; hit rate 1.2% among 310,000; AID 488922;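 active = ratio B-score over 3 SD below the library mean, with starting fluorescence within 5 SD of its mean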;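 also: negative B-score means less thallium flux so channel inhibition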
A number is an active result; n = inactive; x = no result given. Compounds with a hit are over-represented: about 4% of the library has one in this group of screens.

SMILES	PHOSPHO1 block	KCNQ1 pot	KCNQ1 inh	KCNK3 inh	hERG protect	KCNK9 inh
CC(=O)NC(=S)NNC(=O)COc1ccc([N+](=O)[O-])cc1	67	n	n	n	n	n
CCOc1ccc(C(=O)C(CCC(CN(C)C)C(=O)c2ccc(OCC)cc2)CN(C)C)cc1 (stereo unspecified)	n	8	n	n	n	n
COc1ccc(C(=O)Nc2ccc(S(=O)(=O)Nc3ncccn3)cc2)cc1OC	60	n	n	n	n	n
CCOC(=O)c1sc(NC(=O)/C=C/c2cnn(CC)c2C)c(C(=O)OCC)c1C	69.6	n	n	n	n	n
O=C(O)c1nn(-c2ccccc2)c(-c2ccccc2)c1C(=O)c1ccccc1	n	n	n	n	n	n
O=C(O)c1cc(NS(=O)(=O)c2cccc3nsnc23)cc(C(=O)O)c1	n	n	n	n	n	n
O=C(Nc1cc([N+](=O)[O-])ccc1N1CCOCC1)c1cccs1	n	n	n	n	n	n
Cc1cc2nnc(SC3CCOC3=O)n2c2ccccc12 (stereo unspecified)	74.0	n	n	n	n	n
CCC(=O)NCCCCCCNC(=O)CC	n	n	n	n	6.9	n
Cc1ccc(C)c(/C=C/C(=O)c2ccccc(=O)c2O)c1	n	27	n	n	18.2	n
COc1ccccc1CCN=C(N)NS(=O)(=O)c1ccccc1F	65.8	n	n	n	n	n
O=C(NC1CCCC1)C(c1ccncc1)N(C(=O)c1csnn1)c1cccc(F)c1 (stereo unspecified)	n	n	n	n	n	n
CCN(CC(=O)Nc1cc(Cl)ccc1C)C(=O)c1ccc(=O)n(Cc2ccccc2)n1	62	n	n	n	n	n
CC(NC(=O)CSc1nnc(CC(=O)Nc2ccc(Cl)c(Cl)c2)n1C)c1ccccc1 (stereo unspecified)	95	n	n	n	n	n
Cc1ccc(S(=O)(=O)Nc2c(O)ccc3ccccc23)cc1	x	n	12	n	n	n
COc1ccc(CCNc2oc(COc3ccccc3F)nc2C#N)cc1	n	n	n	n	n	n
COc1ccc(S[C@@H](CCN2CC[C@H](C)CCC2=O)c2ccccc2)cc1	x	x	x	n	x	x
COc1ccc(-n2c(COc3ccc(C)cc3)nnc2SCC(N)=O)cc1	95	n	n	n	n	n
Cc1ccccc1C(=O)N1CCN(C(c2ccccc2)c2ccccc2)CC1	n	n	n	n	n	n
c1csc(Cc2nc3ccccc3[nH]2)c1	n	n	n	n	n	n
CC(C(=O)Nc1ccc2nccnc2c1)N1C(=O)C2C3C=CC(C3)C2C1=O (stereo unspecified)	n	n	n	n	n	n
N#CCCn1cc(/C=N/O)c(-c2ccc(Cl)cc2)n1	n	n	n	n	n	n
C=CCN1C=CC(=CC=C(C#N)C#N)C=C1	n	n	7	n	n	n
CC(=O)N1c2ccccc2C2(O)N=C(C)SC12 (stereo unspecified)	72	n	n	n	n	n
Cc1ccc(C)c(S(=O)(=O)Nc2cc(SCC(=O)O)c(O)c3ccccc23)c1	70.9	x	x	n	x	x
SMILES	PHOSPHO1 block	KCNQ1 pot	KCNQ1 inh	KCNK3 inh	hERG protect	KCNK9 inh
COC(=O)N/N=C(/c1ccccc1)C1CCCCC1	n	n	n	x	n	n
Cc1c2c(nc3c(C(=O)NC4CCCCC4C)cnn13)CCCC2 (stereo unspecified)	n	n	n	x	n	n
CC(=O)C1=C(C)NC(SCC(=O)Nc2nc3ccccc3s2)=C(C#N)C1c1ccc(Cl)cc1 (stereo unspecified)	n	n	7	n	n	n
Cc1ccc(S(=O)(=O)NC(CC(C)C)C(=O)N2CCCCCCC2)cc1 (stereo unspecified)	x	n	n	n	n	n
CC(C)(C)NC(=O)CN(Cc1cccs1)C(=O)CN1C(=O)C(=O)c2ccccc21	n	n	n	n	n	n
NC(=S)Nc1nc2ccccc2[nH]c1=O	66	n	n	x	n	n
Cc1cc(C(F)(F)F)nn1CC(=O)NNC(=S)NCC(C)C	n	n	n	n	n	n
CCOC(=O)C1=C(C)NC(SCC(=O)OC)=C(C#N)C1c1ccc(C(=O)OC)cc1 (stereo unspecified)	n	n	n	n	n	n
COc1ccc(CCNc2oc(COc3ccc(Br)cc3)nc2C#N)cc1OC	n	n	n	-11.9	n	-8.05
O=C(c1nc(SCc2ccc([N+](=O)[O-])cc2)n2ccccc12)C(F)(F)F	n	n	n	n	n	n
CCC1(C)CC(CCNS(=O)(=O)c2ccc(C)cc2)(c2ccc(C)cc2)CCO1 (stereo unspecified)	n	n	n	n	n	n
NC(=O)c1ccc(NC(=O)COC(=O)CCCOc2ccccc2)cc1	x	x	x	n	x	x
COc1ccc(CN2C(=O)c3cccnc3C2=O)cc1S(=O)(=O)NC1CCCCC1	69	n	n	n	n	n
O=C(N/N=C/c1ccc(Sc2ccccn2)o1)c1cc2ccccc2cc1O	n	18	n	n	n	n
COCCNC(=O)C(=O)N/N=C/c1cccs1	64.7	n	n	n	n	n
C/C(=N\NC(=O)c1ccccc1[N+](=O)[O-])c1ccc(Br)s1	n	n	n	n	n	n
COc1ccc(-c2c[n+]3c4n2CCCCC4=C(c2ccc(Br)cc2)C3)cc1	n	n	11	n	n	n
FC(F)c1nnc2c(Cl)cc(C(F)(F)F)cn12	n	n	n	n	6.4	n
CC(=O)Oc1ccc2oc(C)c(C(=O)N3CCOCC3)c2c1	n	n	n	n	4.9	n
O=C(CCN1C(=O)/C(=C/c2ccc(Cl)cc2)SC1=S)Nc1cccnc1	n	n	n	n	n	n
O=C(Nc1ccc(Cl)c([N+](=O)[O-])c1)C(Sc1ccccc1)c1ccccc1 (stereo unspecified)	n	n	11	n	n	n
Cn1ncc(Cl)c1C(=O)N1CCOCC1	n	n	n	n	n	n
COC(=O)c1sccc1NC(=S)N1CCN(c2ccccc2)CC1	n	n	n	n	n	n
Cc1cccc(C(=O)Nc2ccc(C(=O)/C=C/c3cccnc3)cc2)c1	n	n	n	n	n	n
O=C(O)Cc1cn(Cc2cccc(Cl)c2)c2ccccc12	n	n	n	n	n	n
SMILES	PHOSPHO1 block	KCNQ1 pot	KCNQ1 inh	KCNK3 inh	hERG protect	KCNK9 inh
O=C(NC1CC1)c1cccc(NC(=O)c2cnn(-c3ccccc3)n2)c1	x	x	x	n	x	x
COc1ccccc1C(=O)NCCSCc1c(F)cccc1Cl	x	n	n	n	n	n
CC(=O)c1ccc(N2CCN(C(=O)/C=C/c3ccc(S(=O)(=O)NCc4ccco4)cc3)CC2)cc1	n	n	n	n	4.9	n
COc1ccc(NC(=O)c2cc(S(=O)(=O)NCC3COc4ccccc4O3)ccc2F)cc1 (stereo unspecified)	n	n	n	n	n	n
CCNc1nc(NC(C)C)nc(N(C#N)Cc2ccccc2)n1	n	n	n	n	n	-7.3
CCN(CC)CC(O)Cn1c(-c2ccccc2Cl)nc2ccccc21 (stereo unspecified)	n	n	n	n	n	n
